Experimental data: article PMC6355468 (Journal of Pharmaceutical Analysis, 2018)
Where two headings read alike, the source gives them in different places.

Experiments:
[1] = assay type: physicochemical, rat
[2] = Rat pharmacokinetic study of DZ2002; assay type: in vivo, Sprague-Dawley rats
How it was run: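 Sprague-Dawley rats (230–280 g), four groups of 3 male + 3 female. Single tail-vein bolus of 5 mg/kg (normal saline), or single gavage doses of 5, 10 or 25 mg/kg. Blood (~100 μL) drawn at 0, 5, 15, 30 min and 1, 2, 4, 6, 8, 11, 24 h into heparinized tubes holding 400 μL methanol with 500 nM internal standard, then centrifuged. Parent and acid metabolite measured by LC-MS/MS. Non-compartmental analysis; F from dose-normalized po/iv AUC0–∞, either parent alone or parent plus acid.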

[3] = tested on: rat blood carboxylesterases; assay type: in vitro ADME; conditions: up to 30 min
How it was run: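 Fresh rat blood (200 μL) mixed first with 400 μL methanol, then test compound added. Incubated at 23 °C for 0, 2, 5, 10, 15 and 30 min in triplicate, then centrifuged. Supernatants analysed by LC-MS/MS (Synergi Fusion-RP column, water/methanol ammonium formate–formic acid gradient) for the acid metabolite.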

[4] = both, Sprague-Dawley, rat, blood, po
[5] = female, Sprague-Dawley, rat, blood, iv, 5 mg/kg
[6] = female, Sprague-Dawley, rat, blood, po, 5 mg/kg
[7] = female, Sprague-Dawley, rat, blood, po, 10 mg/kg
[8] = female, Sprague-Dawley, rat, blood, po, 25 mg/kg
[9] = male, Sprague-Dawley, rat, blood, iv, 5 mg/kg
[10] = male, Sprague-Dawley, rat, blood, po, 5 mg/kg
[11] = male, Sprague-Dawley, rat, blood, po, 10 mg/kg
[12] = male, Sprague-Dawley, rat, blood, po, 25 mg/kg
[13] = rats, intravenous DZ2002 at 5 mg/kg
[14] = after three cycles of freeze and thaw of −70 °C↔23 °C, 80 nM
[15] = after three cycles of freeze and thaw of −70 °C↔23 °C, 8000 nM
[16] = in rat blood at 23 °C for 4 h, 80 nM
[17] = in rat blood at 23 °C for 4 h, 8000 nM
[18] = in rat blood at −70 °C for 60 days, 80 nM
[19] = in rat blood at −70 °C for 60 days, 8000 nM
[20] = in supernatant of methanol-treated rat blood at 10 °C for 24 h, 80 nM
[21] = in supernatant of methanol-treated rat blood at 10 °C for 24 h, 8000 nM

For “3-(6-amino-9H-purin-9-yl)-2,2-diethylpropanoic acid [Internal standard, reference compound]”, the “Stability, response (%Control)” value ([1]; after three cycles of freeze and thaw of −70 °C↔23 °C, 500 nM) was “(98.4) %Control”, the “Stability, response (%Control)” value ([1]; in rat blood at 23 °C for 4 h, 500 nM) was “(108) %Control” and the “Stability, response (%Control)” value ([1]; in rat blood at −70 °C for 60 days, 500 nM) was “(104) %Control”. For the same compound, the “Stability, response (%Control)” value ([1]; in stock solutions at −70 °C for 6 months, internal standard (500 nM)) was “(97.9) %Control” and the “Stability, response (%Control)” value ([1]; in supernatant of methanol-treated rat blood at 10 °C for 24 h, 500 nM) was “(106) %Control”.

With COC(=O)[C@@H](O)CCn1cnc2c(N)ncnc21 [DZ2002, Methyl (S)-4-(6-amino-9H-purin-9-yl)-2-hydroxybutanoate] the bioavailability [2, 4] was 90 to 159%, the half-life [2, 4] was 18 to 54 min and the “F1 (oral bioavailability, from AUC of DZ2002)” value ([2]; female rat, oral DZ2002 at 5 mg/kg vs iv 5 mg/kg) was 145 ± 27%. For the same compound, the “F1 (oral bioavailability, from AUC of DZ2002)” value ([2]; female rat, oral DZ2002 at 10 mg/kg vs iv 5 mg/kg) was 90 ± 27%, the “F1 (oral bioavailability, from AUC of DZ2002)” value ([2]; female rat, oral DZ2002 at 25 mg/kg vs iv 5 mg/kg) was 118 ± 41% and the AUC(0-inf) [2, 5] was 0.68 ± 0.396 µM·h. The AUC(0-t) [2, 5] was 0.66 ± 0.376 µM·h, the MRT [2, 5] was 9 ± 3.6 min and the Vd [2, 5] was 4.59 ± 0.96 L/kg. The clearance [2, 5] was 590 mL/min/kg, the concentration at 5 min [2, 5] was 3.03 ± 1.45 µM and the half-life [2, 5] was 9 ± 6.6 min. The AUC(0-inf) [2, 6] was 0.985 ± 0.184 µM·h, the AUC(0-t) [2, 6] was 0.963 ± 0.182 µM·h and the Cmax [2, 6] was 2.72 ± 0.418 µM. The MRT [2, 6] was 25.8 ± 6.6 min, the Tmax [2, 6] was 4.8 min and the half-life [2, 6] was 18.6 ± 7.2 min. The AUC(0-inf) [2, 7] was 1.23 ± 0.348 µM·h, the AUC(0-t) [2, 7] was 1.18 ± 0.366 µM·h and the Cmax [2, 7] was 2.13 ± 0.742 µM. For the same compound, the MRT [2, 7] was 44.4 ± 9.6 min, the Tmax [2, 7] was 8.4 ± 6 min and the half-life [2, 7] was 32.4 ± 10.8 min. It also gave an AUC(0-inf) [2, 8] of 4.02 ± 1.4 µM·h, an AUC(0-t) [2, 8] of 3.95 ± 1.43 µM·h and a Cmax [2, 8] of 8.49 ± 2.49 µM. For the same compound, the MRT [2, 8] was 40.2 ± 13.8 min, the Tmax [2, 8] was 4.8 min and the half-life [2, 8] was 42.6 ± 25.2 min. The “F1 (oral bioavailability, from AUC of DZ2002)” value ([2]; male rat, oral DZ2002 at 5 mg/kg vs iv 5 mg/kg) was 157 ± 18%, the “F1 (oral bioavailability, from AUC of DZ2002)” value ([2]; male rat, oral DZ2002 at 10 mg/kg vs iv 5 mg/kg) was 146 ± 20% and the “F1 (oral bioavailability, from AUC of DZ2002)” value ([2]; male rat, oral DZ2002 at 25 mg/kg vs iv 5 mg/kg) was 159 ± 48%. It also gave an AUC(0-inf) [2, 9] of 0.504 ± 0.146 µM·h, an AUC(0-t) [2, 9] of 0.495 ± 0.142 µM·h and an MRT [2, 9] of 6.6 ± 1.2 min. It also gave a Vd [2, 9] of 4.5 ± 1.22 L/kg, a clearance [2, 9] of 707 mL/min/kg and a concentration at 5 min [2, 9] of 2.46 ± 0.597 µM. For the same compound, the half-life [2, 9] was 4.8 ± 0.6 min, the AUC(0-inf) [2, 10] was 0.79 ± 0.092 µM·h and the AUC(0-t) [2, 10] was 0.729 ± 0.052 µM·h. The Cmax [2, 10] was 1.38 ± 0.457 µM, the MRT [2, 10] was 40.2 ± 19.2 min and the Tmax [2, 10] was 11.4 ± 6 min. For the same compound, the half-life [2, 10] was 27 ± 13.8 min, the AUC(0-inf) [2, 11] was 1.47 ± 0.199 µM·h and the AUC(0-t) [2, 11] was 1.41 ± 0.171 µM·h. It also gave a Cmax [2, 11] of 2.36 ± 1.1 µM, an MRT [2, 11] of 49.8 ± 14.4 min and a Tmax [2, 11] of 8.4 ± 6 min. It also gave a half-life [2, 11] of 40.8 ± 29.4 min, an AUC(0-inf) [2, 12] of 4 ± 1.21 µM·h and an AUC(0-t) [2, 12] of 3.85 ± 1.15 µM·h. The Cmax [2, 12] was 4.02 ± 0.898 µM, the MRT [2, 12] was 72 ± 22.2 min and the Tmax [2, 12] was 8.4 ± 6 min. For the same compound, the half-life [2, 12] was 55.8 ± 16.2 min, the “Systemic clearance (CLtot,b) exceeding rat cardiac output (17.8 L/h/kg)” value [2, 13] was “around 2 times” and the “Systemic clearance (CLtot,b) exceeding rat hepatic blood flow rate (3.31 L/h/kg)” value [2, 13] was “around 13 times”. For the same compound, the “Stability, response (%Control)” value [1, 14] was “(108) %Control”, the “Stability, response (%Control)” value [1, 15] was “(102) %Control” and the “Stability, response (%Control)” value [1, 16] was “(93.6) %Control”. The “Stability, response (%Control)” value [1, 17] was “(102) %Control”, the “Stability, response (%Control)” value [1, 18] was “(94.6) %Control” and the “Stability, response (%Control)” value [1, 19] was “(92.4) %Control”. The “Stability, response (%Control)” value [1, 20] was “(108) %Control”, the “Stability, response (%Control)” value [1, 21] was “(108) %Control” and the “Formation of DZA in methanol-treated rat blood spiked with DZ2002” value ([3]; 400 μL methanol to 50–200 μL rat blood, 23 °C) was “undetected”. For the same compound, the “Stability of DZ2002 in rat blood” value ([3]; freshly collected rat blood, 1000 nM, 23 or 37 °C) was “quickly transformed into its acid metabolite DZA”.

With Nc1ncnc2c1ncn2CCC(O)C(=O)O (stereo not shown) [DZA, 4-(6-amino-9H-purin-9-yl)-2-hydroxybutyric acid] the half-life [2, 4] was 78 to 306 min, the AUC(0-inf) [2, 5] was 4.8 ± 0.3 µM·h and the AUC(0-t) [2, 5] was 4.71 ± 0.34 µM·h. For the same compound, the MRT [2, 5] was 30.6 ± 1.8 min, the concentration at 5 min [2, 5] was 15.5 µM and the half-life [2, 5] was 73.2 ± 26.4 min. For the same compound, the AUC(0-inf) [2, 6] was 4.36 ± 0.701 µM·h, the AUC(0-t) [2, 6] was 4.27 ± 0.669 µM·h and the Cmax [2, 6] was 6.49 ± 1.04 µM. It also gave an MRT [2, 6] of 60.6 ± 5.4 min, a Tmax [2, 6] of 11.4 ± 6 min and a half-life [2, 6] of 124 ± 68.4 min. The AUC(0-inf) [2, 7] was 7.81 ± 0.846 µM·h, the AUC(0-t) [2, 7] was 7.6 ± 1.03 µM·h and the Cmax [2, 7] was 7.23 ± 1.98 µM. The MRT [2, 7] was 97.8 ± 44.4 min, the Tmax [2, 7] was 16.8 ± 12.6 min and the half-life [2, 7] was 233 ± 225 min. For the same compound, the AUC(0-inf) [2, 8] was 18.4 µM·h, the AUC(0-t) [2, 8] was 17.6 µM·h and the Cmax [2, 8] was 19.8 µM. For the same compound, the MRT [2, 8] was 177 ± 166 min, the Tmax [2, 8] was 11.4 ± 6 min and the half-life [2, 8] was 305 ± 218 min. It also gave an AUC(0-inf) [2, 9] of 5.03 ± 0.212 µM·h, an AUC(0-t) [2, 9] of 4.94 ± 0.226 µM·h and an MRT [2, 9] of 33.6 ± 16.8 min. The concentration at 5 min [2, 9] was 15.3 µM, the half-life [2, 9] was 96.6 ± 104 min and the AUC(0-inf) [2, 10] was 3.9 ± 0.501 µM·h. The AUC(0-t) [2, 10] was 3.77 ± 0.608 µM·h, the Cmax [2, 10] was 5.23 ± 2.59 µM and the MRT [2, 10] was 74.4 ± 40.8 min. For the same compound, the Tmax [2, 10] was 19.8 ± 8.4 min, the half-life [2, 10] was 79.8 ± 38.4 min and the AUC(0-inf) [2, 11] was 6.81 ± 0.223 µM·h. For the same compound, the AUC(0-t) [2, 11] was 6.71 ± 0.267 µM·h, the Cmax [2, 11] was 7.03 ± 1.05 µM and the MRT [2, 11] was 78.6 ± 11.4 min. For the same compound, the Tmax [2, 11] was 19.8 ± 8.4 min, the half-life [2, 11] was 87.6 ± 13.8 min and the AUC(0-inf) [2, 12] was 18.4 µM·h. The AUC(0-t) [2, 12] was 18.1 µM·h, the Cmax [2, 12] was 16 µM and the MRT [2, 12] was 96 ± 18.6 min. For the same compound, the Tmax [2, 12] was 25.2 ± 8.4 min, the half-life [2, 12] was 167 ± 82.8 min and the “Stability, response (%Control)” value [1, 14] was “(98.1) %Control”. The “Stability, response (%Control)” value [1, 15] was “(89.5) %Control”, the “Stability, response (%Control)” value [1, 16] was “(95.2) %Control” and the “Stability, response (%Control)” value [1, 17] was “(97.5) %Control”. The “Stability, response (%Control)” value [1, 18] was “(108) %Control”, the “Stability, response (%Control)” value [1, 19] was “(112) %Control” and the “Stability, response (%Control)” value [1, 20] was “(106) %Control”. The “Stability, response (%Control)” value [1, 21] was “(109) %Control”.
